Source: ChEMBL document CHEMBL1145286, “Dual angiotensin II and endothelin A receptor antagonists: synthesis of 2'-substituted N-3-isoxazolyl biphenylsulfonamides with improved potency and pharmacokinetics” (2005)
Calls of active or inactive are those of the source. The calls are words filed in the database; no cut-off is given here.

What was measured:
Assay type in all cases: functional
[1] = target: T1, Endothelin-1 receptor (Rattus norvegicus) (UniProt P26684); test: Endothelin pressor effect in rats after oral dose of 30 uM/kg
T1 sequence (whole entry): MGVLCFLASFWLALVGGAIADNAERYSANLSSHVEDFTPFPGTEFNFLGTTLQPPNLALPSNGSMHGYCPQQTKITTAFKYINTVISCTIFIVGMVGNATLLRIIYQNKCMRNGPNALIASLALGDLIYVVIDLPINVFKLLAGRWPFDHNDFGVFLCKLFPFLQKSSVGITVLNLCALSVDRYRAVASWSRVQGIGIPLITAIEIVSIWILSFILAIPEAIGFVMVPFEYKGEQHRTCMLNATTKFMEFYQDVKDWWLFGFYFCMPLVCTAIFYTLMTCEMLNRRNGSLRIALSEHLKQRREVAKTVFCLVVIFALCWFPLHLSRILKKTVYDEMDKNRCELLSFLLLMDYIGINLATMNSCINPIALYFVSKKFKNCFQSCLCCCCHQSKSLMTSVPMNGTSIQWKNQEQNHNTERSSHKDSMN
How it was run: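 Conscious normotensive rats; big endothelin-1 (1.0 nmol/kg iv) challenge after vehicle gave the control pressor response. Drug at 30 μmol/kg given po (or iv), then bET-1 re-challenge at various times after dosing. 6–8 rats per group.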

[2] = target: Angiotensin II receptor (AT-1) type-1 (Rattus norvegicus) (UniProt P29089+P25095); test: Angiotensin II pressor effect in rats after oral dose of 30 uM/kg
How it was run: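 Conscious rats given vehicle by gavage, then an iv bolus Ang II challenge as control pressor response; drug at 30 μmol/kg by oral gavage, Ang II re-challenge at intervals up to 240 min. 6–8 rats per dose. […]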

[3] = test system: Caco-2; test: Permeability in Caco-2 cell monolayer

Row | SMILES | Activity [1] | Activity [2] | Activity [3] [nm/s]
1 | CCCCC1=NC2(CCCC2)C(=O)N1Cc1ccc(-c2ccccc2S(=O)(=O)Nc2onc(C)c2C)c(CCC)c1 | 8600 AUC units | 15900 AUC units | 240
2 | CCCCC1=NC2(CCCC2)C(=O)N1Cc1ccc(-c2ccccc2S(=O)(=O)Nc2noc(C)c2C)c(CCC)c1 | 13000 AUC units | 16300 AUC units | –
3 | CCCCC1=NC2(CCCC2)C(=O)N1Cc1ccc(-c2ccccc2S(=O)(=O)Nc2onc(C)c2C)c(COCC)c1 | 3900 AUC units | 13900 AUC units | 170
4 | CCCCC1=NC2(CCCC2)C(=O)N1Cc1ccc(-c2ccccc2-c2nnn[nH]2)cc1 [IRBESARTAN] | inactive | 13500 AUC units | 100
5 | Cc1noc(NS(=O)(=O)c2ccccc2-c2ccc(-c3ncco3)cc2)c1C | 9700 AUC units | inactive | –
6 | CCCCC1=NC2(CCCC2)C(=O)N1Cc1ccc(-c2ccccc2S(=O)(=O)Nc2onc(C)c2C)c(CN2CCC(C)(C)C2=O)c1 [BMS-248360] | 7900 AUC units | 5800 AUC units | 30
7 | CCCCC1=NC2(CCCC2)C(=O)N1Cc1ccc(-c2ccccc2S(=O)(=O)Nc2noc(C)c2C)c(COCC)c1 | 15800 AUC units | 18600 AUC units | –
